# Data: ChEMBL document CHEMBL1135783, “Selective agonists at group II metabotropic glutamate receptors: synthesis, stereochemistry, and molecular pharmacology of (S)- and (R)-2-amino-4-(4-hydroxy[1,2,5]thiadiazol-3-yl)butyric acid” (J Med Chem, 2002)
# Experiments:
# [1] = target: Metabotropic glutamate receptor 4 (Rattus norvegicus, UniProt P31423); assay: Compound was evaluated for the inhibitory activity against cloned Metabotropic glutamate receptor 4
# Procedure, shortened: (§1)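 CHO cell lines stably expressing mGluR1α, mGluR2, mGluR4a or mGluR5a, grown at 37 °C in 5% CO2 in DMEM with reduced (S)-glutamine ([…]) and 10% dialyzed fetal calf serum. Cells were seeded 2 days before assay: 1.8 × 10^6 cells/well for inositol phosphate (PI hydrolysis) or 1.0 × 10^6 for cAMP formation. Antagonist activity was tested at 1 mM unless stated otherwise.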
# [2] = target: Metabotropic glutamate receptor 5 (Rattus norvegicus, UniProt P31424); assay: Compound was evaluated for the inhibitory activity against cloned Metabotropic glutamate receptor 5; procedure, shortened: as §1
# [3] = target: Metabotropic glutamate receptor 2 (Rattus norvegicus, UniProt P31421); assay: Compound was evaluated for the inhibitory activity against cloned Metabotropic glutamate receptor 2; procedure, shortened: as §1
# [4] = target: Metabotropic glutamate receptor 1 (Rattus norvegicus, UniProt P23385); assay: Compound was evaluated for the inhibitory activity against cloned Metabotropic glutamate receptor 1; procedure, shortened: as §1
# Chain of Metabotropic glutamate receptor 1 (P23385 whole entry): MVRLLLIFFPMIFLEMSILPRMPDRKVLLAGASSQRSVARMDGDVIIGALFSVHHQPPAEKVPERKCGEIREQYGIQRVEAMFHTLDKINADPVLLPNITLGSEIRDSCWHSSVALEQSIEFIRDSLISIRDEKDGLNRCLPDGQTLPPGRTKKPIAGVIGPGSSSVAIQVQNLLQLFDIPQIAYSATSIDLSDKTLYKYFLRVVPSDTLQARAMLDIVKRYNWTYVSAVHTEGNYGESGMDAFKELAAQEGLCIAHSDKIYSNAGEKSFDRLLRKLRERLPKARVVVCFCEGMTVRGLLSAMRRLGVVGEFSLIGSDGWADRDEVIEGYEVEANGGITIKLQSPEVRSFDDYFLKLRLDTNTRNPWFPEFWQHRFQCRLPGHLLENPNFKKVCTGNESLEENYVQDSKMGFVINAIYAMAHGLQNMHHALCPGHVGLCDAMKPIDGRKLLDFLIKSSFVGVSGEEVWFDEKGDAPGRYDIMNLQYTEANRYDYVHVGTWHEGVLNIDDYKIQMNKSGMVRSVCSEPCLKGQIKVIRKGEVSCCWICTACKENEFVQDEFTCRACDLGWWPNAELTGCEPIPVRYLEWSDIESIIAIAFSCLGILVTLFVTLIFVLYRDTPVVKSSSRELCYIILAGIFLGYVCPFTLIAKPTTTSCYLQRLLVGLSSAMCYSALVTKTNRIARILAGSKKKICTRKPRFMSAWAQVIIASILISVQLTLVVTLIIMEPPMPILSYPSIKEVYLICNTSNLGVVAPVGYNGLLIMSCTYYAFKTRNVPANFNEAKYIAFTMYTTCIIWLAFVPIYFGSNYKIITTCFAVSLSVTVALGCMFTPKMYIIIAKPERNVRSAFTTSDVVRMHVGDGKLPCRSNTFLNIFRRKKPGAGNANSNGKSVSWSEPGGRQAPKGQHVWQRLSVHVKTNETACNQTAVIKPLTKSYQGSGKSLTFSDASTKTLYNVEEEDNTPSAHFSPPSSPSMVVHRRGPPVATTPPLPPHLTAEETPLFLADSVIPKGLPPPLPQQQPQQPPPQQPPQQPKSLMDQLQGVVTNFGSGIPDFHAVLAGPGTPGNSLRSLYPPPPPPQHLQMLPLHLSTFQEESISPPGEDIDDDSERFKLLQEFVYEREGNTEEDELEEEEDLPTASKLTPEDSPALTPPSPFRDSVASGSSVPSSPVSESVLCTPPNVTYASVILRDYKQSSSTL
# Chain of Metabotropic glutamate receptor 5 (P31424 whole entry): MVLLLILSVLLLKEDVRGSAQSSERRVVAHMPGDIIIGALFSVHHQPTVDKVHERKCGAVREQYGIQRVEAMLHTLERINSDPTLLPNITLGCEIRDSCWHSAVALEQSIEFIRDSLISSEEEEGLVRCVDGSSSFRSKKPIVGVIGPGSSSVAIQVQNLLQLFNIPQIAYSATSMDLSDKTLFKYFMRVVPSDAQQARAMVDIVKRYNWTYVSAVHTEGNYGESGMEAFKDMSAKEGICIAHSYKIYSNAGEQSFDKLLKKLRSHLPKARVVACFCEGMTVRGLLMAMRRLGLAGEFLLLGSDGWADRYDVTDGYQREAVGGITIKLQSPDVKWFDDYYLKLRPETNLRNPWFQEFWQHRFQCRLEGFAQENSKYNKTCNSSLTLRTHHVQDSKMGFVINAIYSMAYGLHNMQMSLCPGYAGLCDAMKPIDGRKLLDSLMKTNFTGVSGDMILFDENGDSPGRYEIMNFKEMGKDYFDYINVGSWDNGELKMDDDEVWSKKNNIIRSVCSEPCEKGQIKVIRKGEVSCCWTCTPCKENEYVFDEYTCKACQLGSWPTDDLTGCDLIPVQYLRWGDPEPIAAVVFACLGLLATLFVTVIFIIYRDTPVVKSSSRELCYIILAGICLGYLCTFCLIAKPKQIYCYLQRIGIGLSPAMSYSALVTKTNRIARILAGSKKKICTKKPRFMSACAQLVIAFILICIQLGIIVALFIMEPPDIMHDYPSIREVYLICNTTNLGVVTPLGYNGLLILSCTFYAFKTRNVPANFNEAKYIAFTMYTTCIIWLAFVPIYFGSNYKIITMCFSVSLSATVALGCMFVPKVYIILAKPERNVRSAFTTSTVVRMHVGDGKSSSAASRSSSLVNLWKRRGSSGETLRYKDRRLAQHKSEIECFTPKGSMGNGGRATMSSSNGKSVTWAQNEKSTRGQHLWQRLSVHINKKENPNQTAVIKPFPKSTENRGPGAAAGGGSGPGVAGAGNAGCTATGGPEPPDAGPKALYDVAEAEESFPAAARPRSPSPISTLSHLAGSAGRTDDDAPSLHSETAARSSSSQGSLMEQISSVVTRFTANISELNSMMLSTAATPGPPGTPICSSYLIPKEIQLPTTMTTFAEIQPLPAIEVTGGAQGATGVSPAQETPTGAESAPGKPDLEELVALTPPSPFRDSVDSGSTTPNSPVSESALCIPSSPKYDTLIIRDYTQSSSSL
# Chain of Metabotropic glutamate receptor 4 (P31423 whole entry): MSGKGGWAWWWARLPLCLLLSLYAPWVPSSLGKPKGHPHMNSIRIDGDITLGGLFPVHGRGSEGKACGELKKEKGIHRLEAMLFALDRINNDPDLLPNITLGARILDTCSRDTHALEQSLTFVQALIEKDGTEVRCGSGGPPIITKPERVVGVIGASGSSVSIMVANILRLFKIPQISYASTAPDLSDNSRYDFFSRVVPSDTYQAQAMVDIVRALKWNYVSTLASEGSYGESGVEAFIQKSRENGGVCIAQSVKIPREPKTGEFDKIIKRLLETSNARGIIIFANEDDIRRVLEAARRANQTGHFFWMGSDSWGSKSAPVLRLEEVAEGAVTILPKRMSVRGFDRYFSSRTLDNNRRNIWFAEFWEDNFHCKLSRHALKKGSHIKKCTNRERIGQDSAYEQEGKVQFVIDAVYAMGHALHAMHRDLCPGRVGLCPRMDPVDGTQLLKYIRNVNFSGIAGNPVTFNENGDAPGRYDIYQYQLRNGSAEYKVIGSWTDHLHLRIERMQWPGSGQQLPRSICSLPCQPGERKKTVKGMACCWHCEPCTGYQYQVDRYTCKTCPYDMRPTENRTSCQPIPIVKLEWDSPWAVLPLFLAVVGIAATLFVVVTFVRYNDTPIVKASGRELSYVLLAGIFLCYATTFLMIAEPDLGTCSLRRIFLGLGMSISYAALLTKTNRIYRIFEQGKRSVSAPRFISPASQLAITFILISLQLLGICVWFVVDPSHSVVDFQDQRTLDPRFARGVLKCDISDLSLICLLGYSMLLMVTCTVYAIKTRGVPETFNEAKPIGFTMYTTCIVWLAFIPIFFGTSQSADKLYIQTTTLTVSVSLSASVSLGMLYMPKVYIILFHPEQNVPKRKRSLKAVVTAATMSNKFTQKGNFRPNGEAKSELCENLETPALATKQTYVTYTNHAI
# Chain of Metabotropic glutamate receptor 2 (P31421 whole entry): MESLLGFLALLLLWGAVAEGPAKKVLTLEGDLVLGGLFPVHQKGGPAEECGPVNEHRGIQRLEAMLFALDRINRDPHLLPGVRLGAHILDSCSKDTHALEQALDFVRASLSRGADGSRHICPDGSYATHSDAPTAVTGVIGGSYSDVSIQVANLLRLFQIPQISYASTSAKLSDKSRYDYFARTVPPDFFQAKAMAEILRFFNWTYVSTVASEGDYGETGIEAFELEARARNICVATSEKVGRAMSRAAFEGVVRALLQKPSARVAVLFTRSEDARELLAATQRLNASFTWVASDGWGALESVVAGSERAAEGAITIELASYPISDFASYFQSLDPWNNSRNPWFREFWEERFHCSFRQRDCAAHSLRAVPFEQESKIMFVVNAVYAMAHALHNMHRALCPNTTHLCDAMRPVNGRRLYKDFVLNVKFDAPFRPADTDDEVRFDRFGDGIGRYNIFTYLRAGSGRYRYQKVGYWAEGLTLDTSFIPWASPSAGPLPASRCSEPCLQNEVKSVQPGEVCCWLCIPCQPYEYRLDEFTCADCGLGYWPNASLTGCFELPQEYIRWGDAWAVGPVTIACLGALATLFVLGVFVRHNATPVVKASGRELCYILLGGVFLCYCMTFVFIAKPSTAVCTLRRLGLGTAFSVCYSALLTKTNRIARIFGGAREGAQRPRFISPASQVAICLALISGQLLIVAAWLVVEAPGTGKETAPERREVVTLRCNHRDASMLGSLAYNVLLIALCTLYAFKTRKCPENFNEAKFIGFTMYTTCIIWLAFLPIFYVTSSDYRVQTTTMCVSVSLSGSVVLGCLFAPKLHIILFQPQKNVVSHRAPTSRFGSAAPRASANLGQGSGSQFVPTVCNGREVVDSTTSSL
EC50 [1] [µM],EC50 [2] [µM],EC50 [3] [µM],EC50 [4] [µM],Structure (SMILES)
> 1000,> 1000,,> 1000,N[C@H](CCc1nsnc1O)C(=O)O
12,,,,N[C@@H](CCC(=O)O)C(=O)O [GLUTAMIC ACID]
> 1000,> 1000,> 1000,> 1000,N[C@H](Cc1cc(=O)[nH]o1)C(=O)O

# Second part, the compound before the results:
Structure (SMILES),EC50 [1] [µM],EC50 [2] [µM],EC50 [3] [µM],EC50 [4] [µM]
N[C@@H](Cc1cc(=O)[nH]o1)C(=O)O,> 1000,490,> 1000,250
N[C@@H](CCc1nsnc1O)C(=O)O,> 1000,190,,> 1000
N[C@@H](CCCC(=O)O)C(=O)O [(S)-2-AMINOADIPIC ACID],,> 1000,,
